The results in this text go back to ChEMBL document CHEMBL1152770, “Inhibitors of hepatitis C virus polymerase: synthesis and biological characterization of unsymmetrical dialkyl-hydroxynaphthalenoyl-benzothiadiazines” (J Med Chem, 2009).

The structures appear in SMILES notation.

Data set [1] can be described thus: Inhibition of HCV isolate H77 NS5B polymerase after 3 hrs by scintillation counting.
Data set [2] is described as follows: Inhibition of HCV isolate BK NS5B polymerase after 3 hrs by scintillation counting.
Data set [3] is described as follows: Plasma concentration in rat at 5 mg/kg, po after 6 hrs. The arrangement: dose 5 mg/kg, route oral. It is filed as ADME, organism-based. The essentials:
(§1)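 Vehicle DMSO:PEG400 (10:90, v/v). Dosing at 5 mg/kg in rat and monkey; dog 5 mg/kg or 2.5 mg/kg. Protein precipitation with acetonitrile, then LC-MS/MS in negative-ion MRM (m/z 516.2→437.0) against spiked standards with internal standard.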

Data set [4] can be described thus: Drug level in rat liver at 5 mg/kg, po after 12 hrs. The format is ADME, organism-based. The arrangement: dose 5 mg/kg, route oral. Particulars: read-out: Drug uptake. In outline:
(§2)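 Rats dosed orally at 5 mg/kg, four groups, sacrificed at 6 and 12 h. Plasma and liver homogenate extracted by acetonitrile protein precipitation with internal standard and quantified by LC-MS (negative-ion MRM). Liver/plasma ratio taken from the two concentrations.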

Data set [5] is described as follows: Plasma concentration in rat at 5 mg/kg, po after 12 hrs. The arrangement: dose 5 mg/kg, route oral. The format is ADME, organism-based. In outline: as §1
Data set [6] in a line: Ratio of drug level in liver to plasma in rat at 5 mg/kg, po after 6 hrs. It is filed as ADME, organism-based. On the set-up: dose 5 mg/kg, route oral. In outline: as §2
Data set [7] in a line: Drug level in rat liver at 5 mg/kg, po after 6 hrs. It is filed as ADME, organism-based. The arrangement: dose 5 mg/kg, route oral. To be noted: read-out: Drug uptake. In outline: as §2
Data set [8] in a line: Ratio of drug level in liver to plasma in rat at 5 mg/kg, po after 12 hrs. On the set-up: dose 5 mg/kg, route oral. The format is ADME, organism-based. In outline:
as §2

The nature of data set [9]: Terminal phase volume of distribution in dog at 5 mg/kg, iv. The format is ADME, organism-based, Canis lupus familiaris. The arrangement: dose 5 mg/kg, route intravenous. Particulars: in vivo, read-out: Vbeta. The essentials: as §1
In data set [10] the test system is Hepatitis C virus. Kind of data set: Antiviral activity against HCV 1a containing chimeric genotype 1a-H77/1b-con1 subgenom in human Huh7 cells assessed as reduction in viral RNA after 4 days by RT-PCR. Particulars: subtype 1a, Huh-7, 96 h.
Data set [11] in a line: Metabolic stability in dog hepatocytes assessed as intrinsic clearance. The format is ADME, cell-based, Canis lupus familiaris, Liver, Hepatocyte.
A short description of data set [12]: Metabolic stability in monkey hepatocytes assessed as intrinsic clearance. To be noted: rhesus monkey. The format is ADME, cell-based, Macaca mulatta, Liver, Hepatocyte.
A short description of data set [13]: Terminal phase volume of distribution in monkey at 5 mg/kg, iv. It is filed as ADME, organism-based, Macaca mulatta. The arrangement: dose 5 mg/kg, route intravenous. To be noted: rhesus monkey, in vivo, read-out: Vbeta. In outline:
(§3)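 Single intravenous dose. Heparinized plasma sampled at 0.1, 0.25, 0.5, 1, 2, 4, 6, 9, 12 and 24 h, plus 3 and 15 h in dog. Drug was isolated by acetonitrile protein precipitation and quantified by LC-MS in negative-ion MRM mode (m/z 516.2→437.0) against an internal standard. Concentrations came from unweighted linear regression of spiked standards.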

Data set [14] in a line: Metabolic stability in human liver microsomes assessed as intrinsic clearance. The format is ADME, Microsome.
The nature of data set [15]: Elimination half life in dog at 5 mg/kg, iv. The format is ADME, organism-based, Canis lupus familiaris. The arrangement: dose 5 mg/kg, route intravenous. Particulars: in vivo, read-out: beta t1/2 (converted). The essentials:
as §1

Data set [16] in a line: Terminal phase volume of distribution in rat at 5 mg/kg, iv. The format is ADME, organism-based. To be noted: in vivo, read-out: Vbeta. On the set-up: dose 5 mg/kg, route intravenous. In outline: as §3
A short description of data set [17]: Plasma clearance in dog at 5 mg/kg, iv. It is filed as ADME, organism-based, Canis lupus familiaris. The arrangement: dose 5 mg/kg, route intravenous. In outline: as §1
A short description of data set [18]: Elimination half life in rat at 5 mg/kg, iv. It is filed as ADME, organism-based. The arrangement: dose 5 mg/kg, route intravenous. To be noted: in vivo, read-out: beta t1/2 (converted). In outline:
as §1

Data set [19] in a line: Metabolic stability in monkey liver microsomes assessed as intrinsic clearance. The format is ADME, Macaca mulatta, Microsome. Particulars: rhesus monkey.
The nature of data set [20]: AUC in monkey at 5 mg/kg, iv. To be noted: rhesus monkey, plasma. The format is ADME, organism-based, Macaca mulatta. On the set-up: dose 5 mg/kg, route intravenous. In outline:
as §1

Data set [21] can be described thus: AUC in rat at 5 mg/kg, iv. The format is ADME, organism-based. On the set-up: dose 5 mg/kg, route intravenous. To be noted: plasma. The essentials: as §1
A short description of data set [22]: AUC in dog at 5 mg/kg, iv. The format is ADME, organism-based, Canis lupus familiaris. On the set-up: dose 5 mg/kg, route intravenous. Particulars: plasma. In outline:
as §1

Data set [23] in a line: Metabolic stability in rat liver microsomes assessed as intrinsic clearance. It is filed as ADME, Microsome.
The nature of data set [24]: Metabolic stability in dog liver microsomes assessed as intrinsic clearance. It is filed as ADME, Canis lupus familiaris, Microsome.
Data set [25] has as its system Hepatitis C virus. Kind of data set: Antiviral activity against HCV isolate Con1 in human Huh7 cells assessed as reduction in viral RNA after 4 days by RT-PCR. Particulars: isolate Con1, Huh-7, 96 h.
Data set [26] has as its system Hepatocyte. As to the kind of experiment: Metabolic stability in rat hepatocytes assessed as intrinsic clearance. It is filed as ADME, cell-based, Liver.
Data set [27] is described as follows: Volume of distribution at steady state in monkey at 5 mg/kg, iv. It is filed as ADME, organism-based, Macaca mulatta. Particulars: rhesus monkey, in vivo, read-out: Vdss. On the set-up: dose 5 mg/kg, route intravenous. In outline: as §3
The test system of data set [28] is Hepatitis C virus. Kind of data set: Ratio of EC50 for HCV isolate Con1 in presence of 40% human serum to EC50 for HCV isolate Con1. It is filed as functional, Hepacivirus hominis. In outline:
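Genotype 1b-con1 subgenomic replicon in Huh-7 cells. Four-day incubation with inhibitor in medium with 5% FBS, with or without 40% human serum. EC50 from the fall in HCV RNA copy number by real-time PCR. Ratio is EC50 with serum over EC50 without.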

The nature of data set [29]: Plasma clearance in rat at 5 mg/kg, iv. The format is ADME, organism-based. The arrangement: dose 5 mg/kg, route intravenous. The essentials:
as §1

Data set [30] in a line: Elimination half life in monkey at 5 mg/kg, iv. It is filed as ADME, organism-based, Macaca mulatta. On the set-up: dose 5 mg/kg, route intravenous. Particulars: rhesus monkey, in vivo, read-out: beta t1/2 (converted). The essentials: as §1
A short description of data set [31]: Plasma clearance in monkey at 5 mg/kg, iv. It is filed as ADME, organism-based, Macaca mulatta. On the set-up: dose 5 mg/kg, route intravenous. Particulars: rhesus monkey. The essentials:
as §1

Data set [32] can be described thus: Cytotoxicity against human HuH7 cells by MTT assay. It is filed as cell-based, Huh-7. Particulars: read-out: TD50 (the source's name). The essentials:
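Cytotoxicity in Huh-7 replicon cultures measured by MTT colorimetric assay after the four-day incubation.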

Data set [33] concerns Hepatocyte. As to the kind of experiment: Metabolic stability in human hepatocytes assessed as intrinsic clearance. The format is ADME, cell-based, Liver.
A short description of data set [34]: Volume of distribution at steady state in rat at 5 mg/kg, iv. It is filed as ADME, organism-based. The arrangement: dose 5 mg/kg, route intravenous. To be noted: in vivo, read-out: Vdss. In outline: as §3
Data set [35] can be described thus: Volume of distribution at steady state in dog at 5 mg/kg, iv. The arrangement: dose 5 mg/kg, route intravenous. The format is ADME, organism-based, Canis lupus familiaris. Particulars: in vivo, read-out: Vdss. In outline: as §3

Regarding `CC(C)(C)CC[C@]1(C)C(=O)C(C2=NS(=O)(=O)c3cc(NS(C)(=O)=O)ccc3N2)=C(O)c2ccccc21`, the IC50 in [1] was determined as 444 nM; in data set [2], 518 nM.

With `CC(C)(C)CC[C@@]1(C)C(=O)C(C2=NS(=O)(=O)c3cc(NS(C)(=O)=O)ccc3N2)=C(O)c2ccccc21`, the concentration at 6 h was 2240 nM in data set [3] and 21800 ng/g in data set [7]. In addition, the concentration at 12 h worked out at 4190 ng/g in data set [4] and 320 nM in [5]. Moreover, the Kp at 6 h in data set [6] was 17. Besides, in data set [8], the Kp at 12 h stood at 20.

As to `CC(C)CC[C@@]1(C)C(=O)C(C2=NS(=O)(=O)c3cc(NS(C)(=O)=O)ccc3N2)=C([O-])c2ccccc21.[Na+]`, the Vd in [9] was 1.74 L/kg; in [13] it was 0.5 L/kg; in [16] it was 1.97 L/kg; in [27], 0.19 L/kg; in data set [34], 1.72 L/kg; in [35] it was 1.1 L/kg. Also, the concentration at 12 h in data set [4] turned out to be 1430 ng/g. In addition, the EC50 in data set [10] is 11 nM; in data set [25], 3 nM. Further, the CL was found to be 2.2 µL/min/mg in data set [11], 29.2 µL/min/mg in data set [12], 9 µL/min/mg in data set [26] and 6.8 µL/min/mg in data set [33]. In addition, the microsomal CLint was 29.6 µL/min/mg in data set [14], 62 µL/min/mg in data set [19], 36.3 µL/min/mg in data set [23] and 3.5 µL/min/mg in data set [24]. For the same molecule, the half-life in data set [15] was 2.7 h; in data set [18] it was 1.2 h; in [30], 0.7 h. The clearance was 7.33 mL/min/kg in data set [17], 16 mL/min/kg in [29] and 8.5 mL/min/kg in data set [31]. Besides, the IC50 in data set [1] came out at 1.3 nM; in data set [2], 0.9 nM. For the same molecule, the figures for the AUC in data set [20], in data set [21] and in data set [22] were 10200 ng·h/mL, 5200 ng·h/mL and 11800 ng·h/mL, respectively. In [7], the concentration at 6 h stood at 3800 ng/g. In addition, the “Ratio EC50” value in [28] is given as 14. For the same molecule, the CC50 in data set [32] worked out at 35300 nM.

Consider `CC(C)CC[C@]1(C)C(=O)C(C2=NS(=O)(=O)c3cc(NS(C)(=O)=O)ccc3N2)=C(O)c2ccccc21`, for which the IC50 in data set [1] came out at 624 nM; in [2], 2300 nM.
